From ChEMBL document CHEMBL1127799, “Derivatives of a novel cyclopeptolide. 1. Synthesis, antifungal activity, and structure-activity relationships” (1994)
In brackets after ≈: the same amount, converted by molar mass.

Tests used:
Format in all cases: functional
Rattus norvegicus [1] = species: Rattus norvegicus; assay: Tested for efficacy of compound in experimental vaginal candidosis (rat) after oral treatment at dosage of 2x 300 mg kg e-1
Summary of the method: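 Hormonally conditioned female Wistar rats (~150 g), 10 per group, given intravaginal C. albicans no. 124, 3.5×10^4 CFU in 50 μL Sabouraud's glucose broth. Oral dosing twice, 2 h before and 18 h after infection. Vaginal swabs plated on Sabouraud's glucose agar with streptomycin (0.1 mg/mL), 48 h at 37 °C. Cured when C. albicans not reisolated.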

[2] = tested on: Meyerozyma guilliermondii; assay: Tested for minimum inhibitory concentration against Candida guilliermondii 80 (C.g) at pH 4.5.
Summary of the method: (§1)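 Broth microdilution in malt extract broth, initial pH 4.5 or 6.5, with 1×10^3 CFU per 0.2 mL well of thawed stored cultures. Compound stocks were made in 5% DMSO/0.2% Tween 80 and diluted to final 0.05–100 μg/mL. Plates were incubated 48 h at 30 °C and read macroscopically. MIC was the lowest concentration with no detectable growth. Vehicle-only wells served as controls.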

Mus musculus [3] = species: Mus musculus; assay: Tested for efficacy of compound in experimental vaginal candidosis (mouse) after oral treatment at dosage of 4 x300 mg kg e-1
Summary of the method: (§2)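 Female NMRI mice (18–20 g; 10 per group) were hormonally conditioned and infected intravaginally with 3.5×10^4 CFU C. albicans no. 124 in 50 μL Sabouraud's glucose broth. Four doses were given by gavage or ip, at 2 h before and 2, 18 and 24 h after infection. One day after the last dose, vaginal swabs were plated on Sabouraud agar with streptomycin (0.1 mg/mL) for 48 h at 37 °C. Failed reisolation counted as cure.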

Candida albicans [4] = assay: Tested for minimum inhibitory concentration against Candida albicans 3 (Candida albicans) at pH 6.5.
Summary of the method: (§3)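 Broth microdilution in malt extract broth, initial pH 6.5, 1×10^3 CFU per 0.2 mL well, from liquid-nitrogen-stored Sabouraud cultures. Compound from 0.08% stock in 5% DMSO/0.2% Tween 80, final 0.05–100 μg/mL. Visual reading after 48 h at 30 °C. MIC = lowest concentration with no detectable growth. Vehicle-only negative controls.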

[5] = tested on: Meyerozyma guilliermondii; assay: Tested for minimum inhibitory concentration against Candida guilliermondii 80 (C.g) at pH of 4.5.; summary of the method: as §1
Candida albicans [6] = assay: Tested for minimum subinhibitory concentration against Candida albicans 88 (Candida albicans) at pH 4.5.
Summary of the method: (§4)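 Malt extract broth microdilution at initial pH 4.5, 1×10^3 CFU/0.2 mL well, final compound 0.05–100 μg/mL diluted from DMSO/Tween 80 stocks. Incubation was 48 h at 30 °C with macroscopic reading. MSIC was the lowest concentration causing visible growth inhibition in at least two of three triplicates.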

Mus musculus [7] = assay: Tested for efficacy of compound in experimental vaginal candidosis (mouse) after intraperitoneal treatment at dosage of 4 x50 mg kg e-1; summary of the method: as §2
Pichia kudriavzevii [8] = assay: Tested for minimum inhibitory concentration against Candida krusei 132 (C.k) at pH 4.5.; summary of the method: as §1
Candida tropicalis [9] = assay: Tested for minimum inhibitory concentration against Candida tropicalis 43 (C.t) at pH 6.5.; summary of the method: as §3
Candida albicans [10] = assay: Tested for minimum subinhibitory concentration against Candida albicans 4 (Candida albicans) at pH 4.5.; summary of the method: as §4
Rattus norvegicus [11] = assay: Tested for efficacy of compound in experimental vaginal candidosis (rat) after intraperitoneal treatment at dosage of 2x 100 mg kg e-1
Summary of the method: (§5)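 Female Wistar rats (~150 g; 10 per group) were hormonally conditioned and infected intravaginally with 3.5×10^4 CFU C. albicans no. 124 in 50 μL broth. Intraperitoneal dosing was given twice, 2 h before and 18 h after infection. Swabs taken one day after the last dose were plated on streptomycin Sabouraud agar (48 h, 37 °C). Cure meant failed reisolation.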

Candida albicans [12] = assay: Tested for minimum inhibitory concentration against Candida albicans 124 (Candida albicans) at pH 4.5.; summary of the method: as §1
Mus musculus [13] = assay: Tested for efficacy of compound in experimental systemic candidosis (mouse) after intraperitoneal treatment at dosage of 8 *25 mg kg e-1
Summary of the method: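 Mice (female NMRI, 18–20 g; 10 per group) infected by tail-vein injection of 10⁶ CFU C. albicans no. 124. Compound was given intraperitoneally twice daily on 4 consecutive days, starting 2 h before inoculation. Efficacy was scored as survival rate up to day 9 after infection.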

[14] = tested on: Meyerozyma guilliermondii; assay: Tested for minimum subinhibitory concentration against Candida guilliermondii 80 (C.g) at pH 4.5.; summary of the method: as §4
Candida albicans [15] = assay: Tested for minimum subinhibitory concentration against Candida albicans 26 (Candida albicans) at pH 4.5.; summary of the method: as §4
Candida albicans [16] = assay: Tested for minimum subinhibitory concentration against Candida albicans 124 (Candida albicans) at pH 6.5.
Summary of the method: (§6)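 Malt extract broth microdilution, initial pH 6.5, inoculum 1×10^3 CFU per 0.2 mL well. Compound diluted from 0.08% stock (5% DMSO/0.2% Tween 80) to final 0.05–100 μg/mL. Macroscopic reading after 48 h, 30 °C. MSIC = lowest concentration giving visible growth inhibition in at least two of three triplicates. Vehicle-only negative controls.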

Candida tropicalis [17] = assay: Tested for minimum subinhibitory concentration against Candida tropicalis 43 (C.t) at pH 6.5.; summary of the method: as §6
Candida tropicalis [18] = assay: Tested for minimum subinhibitory concentration against Candida tropicalis 43 (C.t) at pH 4.5.; summary of the method: as §4
Candida albicans [19] = assay: Tested for minimum subinhibitory concentration against Candida albicans 3 (Candida albicans) at pH 6.5.; summary of the method: as §6
Rattus norvegicus [20] = species: Rattus norvegicus; assay: Tested for efficacy of compound in experimental vaginal candidosis (rat) after tropical treatment at dosage of 9x 1% drug concentration
Summary of the method: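 Hormonally conditioned female Wistar rats (~150 g; 10 per group) were infected intravaginally with 3.5×10^4 CFU C. albicans no. 124. Intravaginal gel (0.2 mL) started 2 h post-inoculation and was applied twice daily for 4 days, giving nine applications. Vaginal swabs taken one day after the last treatment were cultured on streptomycin Sabouraud agar at 37 °C for 48 h. Cure meant no reisolation.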

Candida albicans [21] = assay: Tested for minimum subinhibitory concentration against Candida albicans 9 (Candida albicans) at pH 4.5.; summary of the method: as §4
Rattus norvegicus [22] = assay: Tested for efficacy of compound in experimental vaginal candidosis (rat) after intraperitoneal treatment at dosage of 2x 50 mg kg e-1; summary of the method: as §5
Candida albicans [23] = assay: Tested for minimum inhibitory concentration against Candida albicans 26 (Candida albicans) at pH 4.5.; summary of the method: as §1
Pichia kudriavzevii [24] = assay: Tested for minimum inhibitory concentration against Candida krusei 132 (C.k) at pH of 4.5.; summary of the method: as §1
Candida albicans [25] = assay: Tested for minimum inhibitory concentration against Candida albicans 90 (Candida albicans) at pH 4.5.; summary of the method: as §1
Candida albicans [26] = assay: Tested for minimum inhibitory concentration against Candida albicans 4 (Candida albicans) at pH 4.5.; summary of the method: as §1
Candida albicans [27] = assay: Tested for minimum inhibitory concentration against Candida albicans 3 (Candida albicans) at pH 4.5.; summary of the method: as §1
Pichia kudriavzevii [28] = assay: Tested for minimum subinhibitory concentration against Candida krusei 132 (C.k) at pH 4.5.; summary of the method: as §4
Candida albicans [29] = assay: Tested for minimum subinhibitory concentration against Candida albicans 88 (Candida albicans) at pH 6.5.; summary of the method: as §6
Candida albicans [30] = assay: Tested for minimum inhibitory concentration against Candida albicans 26 (Candida albicans) at pH 6.5.; summary of the method: as §3

Question: What does the source list for `CC[C@@H](C)[C@H]1C(=O)NCC(=O)N(C)[C@@H](C(C)C)C(=O)N[C@@H](Cc2ccc(OC)cc2)C(=O)O[C@H](C)C(=O)N2CCCC[C@H]2C(=O)N(C)[C@@H](C(C)C)C(=O)N[C@@H](C(C)C)C(=O)N(C)[C@@H](CC(=O)O)C(=O)N(C)[C@@H]([C@@H](C)CC)C(=O)N1C`?
Answer: Efficacy (Rattus norvegicus [1]): 56%; MIC [2]: 6.25 µg/mL (≈ 5.55 µM); Efficacy (Mus musculus [3]): 64%; MIC (Candida albicans [4]): > 100 µg/mL; MIC [5]: 6.25 µg/mL (≈ 5.55 µM); MSIC (Candida albicans [6]): 0.78 µg/mL; Efficacy (Mus musculus [7]): 7%; MIC (Pichia kudriavzevii [8]): > 100 µg/mL; MIC (Candida tropicalis [9]): 100 µg/mL (≈ 88.8 µM); MSIC (Candida albicans [10]): 0.78 µg/mL; Efficacy (Rattus norvegicus [11]): 76%; MIC (Candida albicans [12]): 1.56 µg/mL (≈ 1.38 µM); Efficacy (Mus musculus [13]): 20%; MSIC [14]: 0.8 µg/mL; MSIC (Candida albicans [15]): 0.78 µg/mL; MSIC (Candida albicans [16]): 3.12 µg/mL; MSIC (Candida tropicalis [17]): 6.25 µg/mL; MSIC (Candida tropicalis [18]): 0.8 µg/mL; MSIC (Candida albicans [19]): 6.25 µg/mL; Efficacy (Rattus norvegicus [20]): 100%; MSIC (Candida albicans [21]): 0.78 µg/mL; Efficacy (Rattus norvegicus [22]): 0%; MIC (Candida albicans [23]): 6.25 µg/mL (≈ 5.55 µM); MIC (Pichia kudriavzevii [24]): > 100 µg/mL; MIC (Candida albicans [25]): 3.12 µg/mL (≈ 2.77 µM); MIC (Candida albicans [26]): 6.25 µg/mL (≈ 5.55 µM); MIC (Candida albicans [27]): 6.25 µg/mL (≈ 5.55 µM); MSIC (Pichia kudriavzevii [28]): 1.56 µg/mL; MSIC (Candida albicans [29]): 3.12 µg/mL; MIC (Candida albicans [30]): > 100 µg/mL
